# Several values for one entry are separate records, joined by “and”; a condition that tells them apart may be missing. Equal entries are not always repeated.
# What was measured:
# Hsp90α (1-236) NTD [1] = target: Hsp90α (1-236) NTD (Homo sapiens, UniProt P07900); experiment: ITC binding to Hsp90α NTD; settings: ITC, 298 K; for N: stoichiometry, one-site model
# How it was run: (§1)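 Human Hsp90α residues 1-236, N-terminal His-tagged, expressed in E. coli Rosetta (DE3), purified by Ni-NTA and size exclusion. ITC in matched 40 mM HEPES-KOH pH 7.4, 100 mM NaCl, 1% DMSO. Protein (503 or 336 μM) titrated into test compound (50.7 or 30.1 μM); nucleotides titrated into protein. One-site fit, mean of two titrations ± SEM.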
# Hsp90α (1-236) NTD [2] = experiment: ITC binding to Hsp90α NTD; set-up: species or system Human; settings: preference for Hsp90α over Hsp90β from ITC KD
# How it was run: as §1
# Hsp90β NTD = Hsp90β NTD (Homo sapiens, UniProt P08238); experiment: ITC binding to Hsp90β NTD; settings: 298 K; for N: stoichiometry, one-site model
# Sequence of Hsp90β NTD (P08238 1-221 limits assumed): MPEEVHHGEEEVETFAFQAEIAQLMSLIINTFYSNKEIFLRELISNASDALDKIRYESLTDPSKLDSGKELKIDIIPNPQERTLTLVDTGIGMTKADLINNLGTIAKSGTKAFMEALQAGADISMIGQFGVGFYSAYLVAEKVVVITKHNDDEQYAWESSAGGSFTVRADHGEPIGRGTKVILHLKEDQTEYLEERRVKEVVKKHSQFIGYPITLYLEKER
# How it was run: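 Human Hsp90β NTD, N-terminal His-tagged, expressed in E. coli Rosetta (DE3), purified by Ni-NTA then size exclusion. ITC in matched 40 mM HEPES-KOH pH 7.4, 100 mM NaCl, 1% DMSO. 891 or 885 μM protein was injected into 93.3 or 97.8 μM test compound in the cell. For ATP/ADP, protein was in the cell and nucleotide in the syringe. One-site fit; mean of two titrations ± SEM.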
# Hsp90α S52A (1-236) = Hsp90α S52A (1-236) (Homo sapiens, UniProt P07900, S52A); experiment: ITC binding to Hsp90α S52A mutant NTD; settings: for C-values / Kd / TΔS / ΔG / ΔH / N: ITC, 298 K; for N: stoichiometry, one-site model; for fold change in affinity, Hsp90α S52A vs wild type Hsp90α: ratio of ITC KD
# How it was run: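 Human Hsp90α NTD (1-236) S52A, N-terminal His-tagged, expressed in E. coli Rosetta (DE3), purified by Ni-NTA then size exclusion. ITC in matched 40 mM HEPES-KOH pH 7.4, 100 mM NaCl, 1% DMSO. 255 or 393 μM protein was injected into 33.0 or 41.8 μM test compound. Wild type was run alike: 503 or 336 μM into 50.7 or 30.1 μM. One-site fit; mean of two titrations ± SEM.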
# Hsp90β = settings: competition binding assays; cited from earlier work
C-values (Hsp90α (1-236) NTD [1]),Kd (Hsp90α (1-236) NTD [1]),TΔS (Hsp90α (1-236) NTD [1]),ΔG (Hsp90α (1-236) NTD [1]),ΔH (Hsp90α (1-236) NTD [1]),N (Hsp90α (1-236) NTD [1]),"α/β selectivity, KD (ITC) (Hsp90α (1-236) NTD [2])",C-values (Hsp90β NTD),Kd (Hsp90β NTD),TΔS (Hsp90β NTD),ΔG (Hsp90β NTD),ΔH (Hsp90β NTD),N (Hsp90β NTD),C-values (Hsp90α S52A (1-236)),Kd (Hsp90α S52A (1-236)),TΔS (Hsp90α S52A (1-236)),ΔG (Hsp90α S52A (1-236)),ΔH (Hsp90α S52A (1-236)),N (Hsp90α S52A (1-236)),"fold change in affinity, Hsp90α S52A vs wild type Hsp90α (Hsp90α S52A (1-236))",SMILES,further results
8.40 – 11.1,8.6 µM and 8.59 µM,-13.0 ± 0.28 kcal/mol,-6.90 ± 0.00 kcal/mol,-19.9 ± 0.28 kcal/mol,0.752 ± 0.014,1.4 ± 0.2 fold,6.74 – 14.1,12.4 ± 1.77 µM,-12.9 ± 0.99 kcal/mol,-6.75 ± 0.07 kcal/mol,-19.7 ± 0.92 kcal/mol,0.813 ± 0.042,16.7 – 18.2,9.06 ± 0.93 µM,-13.0 ± 0.21 kcal/mol,-6.85 ± 0.07 kcal/mol,-19.8 ± 0.14 kcal/mol,0.756 ± 0.100,1.05 ± 0.11 fold,Nc1ncnc2c1ncn2[C@@H]1O[C@H](COP(=O)(O)OP(=O)(O)O)[C@@H](O)[C@H]1O [ADP],–
1.13 – 1.44,209 ± 21.9 µM,-12.0 ± 1.84 kcal/mol,-5.05 ± 0.07 kcal/mol,-17.1 ± 1.77 kcal/mol,0.691 ± 0.066,1.3 ± 0.2 fold,1.00 – 1.19,281 ± 39.6 µM,-12.3 ± 2.55 kcal/mol,-4.90 ± 0.14 kcal/mol,-17.2 ± 2.40 kcal/mol,0.707 ± 0.112,1.26 – 1.29,239 ± 0.71 µM,-12.7 ± 0.85 kcal/mol,-4.95 ± 0.07 kcal/mol,-17.7 ± 0.78 kcal/mol,0.592 ± 0.026,1.14 ± 0.12 fold,Nc1ncnc2c1ncn2[C@@H]1O[C@H](COP(=O)(O)OP(=O)(O)OP(=O)(O)O)[C@@H](O)[C@H]1O [ATP],–
–,–,–,–,–,–,–,–,–,–,–,–,–,–,–,–,–,–,–,–,CC(C)c1cc(C(=O)N2Cc3ccccc3C2)c(O)c2cnoc12 [KUNB31],preference for Hsp90β over Hsp90α (Hsp90β): 50 fold

# From paper PMC6718336 (Proteins, 2019)
